{"data": "Measured values pooled from the literature", "target": "Ephrin type-A receptor 4 (EPHA4, Homo sapiens, UniProt P54764)", "note": "Each line is one published result; the experiments were not run side by side."}
{"SMILES": "Cn1cc(-c2cc(F)cc(N3CCn4c(cc5c4CCCC5)C3=O)c2CO)cc(Nc2ccc(N3CCN(C4COC4)CC3)cn2)c1=O", "read-out": "enzyme activity", "action": "inhibitor", "tested at": "0.1 µM", "endpoint": "inhibition", "value": "12%"}
{"SMILES": "CC(C)(C)c1cc(C=C(C#N)C#N)cc(Br)c1O", "read-out": "enzyme activity", "action": "inhibitor", "tested at": "0.5 µM", "endpoint": "remaining activity", "value": "94.7%"}
{"SMILES": "Nc1ncc(-c2nc(N3CCOCC3)nc(N3CCOCC3)n2)c(C(F)F)n1", "read-out": "cell-free assay", "method": "competition with immobilised ligand", "tested at": "10 µM", "endpoint": "remaining binding", "value": "94%"}
{"SMILES": "O=c1[nH]c2ccccc2n1C1CCN(Cc2ccc(-c3[nH]c4cc5ncnc5cc4nc3-c3ccccc3)cc2)CC1", "read-out": "cell-free assay", "tested at": "0.5 µM", "endpoint": "remaining signal", "value": "97.1%"}
{"SMILES": "COc1cc(Nc2ncc(F)c(Nc3ccc4c(n3)NC(=O)C(C)(C)O4)n2)cc(OC)c1OC", "read-out": "binding", "method": "competition with immobilised ligand", "tested at": "10 µM", "endpoint": "inhibition", "value": "69%"}
{"SMILES": "Cn1cc(-c2cccc(N3CCc4c(sc5c4CC(C)(C)C5)C3=O)c2CO)cc(Nc2ccncn2)c1=O", "read-out": "enzyme activity", "action": "inhibitor", "tested at": "1 µM", "endpoint": "inhibition", "value": "3%"}
{"SMILES": "Cc1nn(C)cc1-c1nc2c(N3CCN(Cc4ccc(Cl)cc4)CC3)c(Cl)cnc2[nH]1", "read-out": "binding", "method": "competition with immobilised ligand", "tested at": "1 µM", "endpoint": "remaining binding", "value": "100%"}
{"SMILES": "Cn1cncc1[C@](O)(COc1ccc(C#N)cc1-c1ccc(OC(F)(F)F)cc1)c1ccc(C#N)cc1", "read-out": "cell-free assay", "method": "competition with immobilised ligand", "tested at": "1 µM", "endpoint": "remaining binding", "value": "100%"}
{"SMILES": "COc1ncccc1-c1cnn2ccc(N3CCN(C(=O)OC(C)C)CC3)nc12", "read-out": "binding", "method": "competition with immobilised ligand", "tested at": "1 µM", "endpoint": "remaining binding", "value": "100%"}
